Source: PubChem BioAssay
RORA inh – RORA (human) inhibition; 65,000 tested, 0.43% active; CHO-K1 Gal4-RORA LBD luciferase reporter, luminescence; inhibition, % at 10 µM;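 active = inhibition above the mean of all tested compounds plus 3 SD, cut at about 52% in these data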;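 also: 0% = RORA-transfected cells with DMSO and 100% = mock-transfected cells lacking RORA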
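Test system: CHO-K1 cells with Gal4-hRORA LBD fusion and pG5-luc reporter / Compound: single concentration per compound, 10 µM final / Schedule: 20 h compound treatment, 37 °C / Signal: luminescence from basal luciferase reporter expression / Read-out: % inhibition / Control set: mock-transfected cells as 100%, +RORA DMSO cells as 0% / Replicates: tested once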
The depositor's hits bear a star. Many of the other results were omitted from the sample, so hits are more common in it than they were.

Cc1nnc(SCC(=O)NCCc2ccccc2)[nH]c1=O was read as RORA inh 7.1.
O=C(CSc1nnc(Cn2nnc3ccccc32)o1)N(Cc1ccc(F)cc1)c1ccccc1 was read as RORA inh 71.3*.
CCOc1ccc2nc(N3CCC(C(=O)N4CCN(c5ncccn5)CC4)CC3)sc2c1 was read as RORA inh -69.4.
`Cc1ccc(CC(CC(=O)O)C(=O)NC2CCCCC2)cc1` (configuration not stated) gave RORA inh 10.8.
`C=CCOC(=O)c1sc(NC(=O)c2ccco2)nc1C` gave RORA inh -52.9.
`COc1ccc(CCNC(=O)C2CCCN(S(C)(=O)=O)C2)cc1OC` (configuration not stated) gave RORA inh 13.8.
CN1C=CC(=C2C(=O)c3ccccc3C2=O)C=C1 was read as RORA inh -52.0.
Screening CCN1C=CC(=C2C(=O)c3ccccc3C2=O)C=C1 returned RORA inh 67.2*.
CCOC(=O)c1sc2nc(NC(=O)c3cccs3)sc2c1C was read as RORA inh -60.1.
For COc1ccc2nc(N3CCCCC3)c(C#N)cc2c1 the results were RORA inh -30.7.
Screening c1ccc(N2CCN(c3nc4cc5c(cc4s3)OCCO5)CC2)cc1 returned RORA inh -77.0.
Cc1ccc(-n2ncc3c(N4CCC(C(N)=O)CC4)ncnc32)c(C)c1 was read as RORA inh 15.3.
CC(=O)Cc1nsc(Nc2ccc3c(c2)OCCO3)n1 was read as RORA inh -121.8.
Screening c1ccc(CNc2ncnc3ccccc23)cc1 returned RORA inh 56.3*.
For C=CCn1c(C#N)c(N)sc1=N the results were RORA inh 6.2.
For O=C(c1cc2ccccc2o1)c1nc2c(n1O)CCCCC2 the results were RORA inh -56.1.
For CN(C)c1nc(N)nc(Cn2ccnc2)n1 the results were RORA inh 21.2.
For CCc1c(C)nc2ncnn2c1NCCc1ccc(OC)cc1 the results were RORA inh 75.4*.
For COc1ccc(-n2ncc3c(N4CCCCC4)ncnc32)cc1 the results were RORA inh 87.1*.
`Cc1nn(Cc2nc(-c3cccs3)no2)c(C)c1Br` gave RORA inh -3.9.
Screening c1ccc2c(c1)ncn2CCC1CCCCC1 returned RORA inh 5.4.
`O=C(CN(Cc1ccco1)S(=O)(=O)c1cccs1)Nc1ccccc1C(F)(F)F` gave RORA inh -9.4.
Screening CCC(C)[C@H](N)c1nnc(SCc2cccc(F)c2)o1 (some centres not stated) returned RORA inh -11.5.
CC1CCN(S(=O)(=O)c2cccc(C(N)=O)c2)CC1 was read as RORA inh 1.7.
CC(=O)Nc1nc2ccc(-c3nc4ccccc4o3)cc2s1 was read as RORA inh -69.1.
Cc1ccc(Sc2oc(/C=N/n3cnnc3)cc2Br)cc1 was read as RORA inh 15.5.
Screening CCCCOc1ncnc2c1[nH]c1ccc(F)cc12 returned RORA inh 70.4*.
`O=C1Nc2ccc(S(=O)(=O)NCCC3=CCCCC3)c3cccc1c23` gave RORA inh -13.0.
Screening COc1ccc(-c2cc3nc4n(c(=O)c3s2)CCC4)cc1 returned RORA inh 71.4*.
O=C(Nc1ccc2c(c1)OCO2)c1cc(C2CC2)on1 was read as RORA inh -59.7.
CCCOc1ccc(N2CC(C(=O)Nc3ncccc3C)CC2=O)cc1 (configuration not stated) was read as RORA inh 19.2.
`COC(=O)c1cc2c(s1)CS(=O)C2` (configuration not stated) gave RORA inh 3.6.
CCc1cc2c3c(c(=O)oc2cc1O)CCCC3 was read as RORA inh 0.5.
CCCn1nnc(NC(=O)c2cc3ccccc3o2)n1 was read as RORA inh -49.4.
`COc1nc(C)ccc1-c1noc(-c2ccccn2)n1` gave RORA inh -61.2.
`CCOC(=O)c1c(C)c(C(=O)NCc2ccc3c(c2)OCO3)c(C)n1C` gave RORA inh 6.4.
Screening O=C(COC(=O)c1cc(=O)[nH]c2ccccc12)NC(=O)NC1CCCCC1 returned RORA inh 17.5.
For COc1cccc(C2C(C(=O)Nc3ccc(C)cc3C)=C(C)Nc3ncnn32)c1OC (configuration not stated) the results were RORA inh 14.0.
For O=C(CN(CCO)c1ccccc1)NC12CC3CC(CC(C3)C1)C2 the results were RORA inh 23.8.
Screening Cc1cc(C)n(-c2nc(C)nc(N)n2)n1 returned RORA inh -23.5.
For COc1ccc(N2CCN(C(=O)CSc3nnc(CNc4ccccc4)o3)CC2)cc1 the results were RORA inh 4.1.
